# Paper PMC5288965 (Journal of Advanced Pharmaceutical Technology & Research, 2017)
# Entries after “also recorded” stand apart in the source; their conditions may differ. Read-outs that look alike come from different tables or passages of the source.
# Columns and labels:
# [1] = molecular target: yeast α-glucosidase (Saccharomyces cerevisiae, UniProt P53341); experiment: Inhibition of yeast alpha-glucosidase activity; assay type: biochemical
# [2] = molecular target: rat intestinal α-glucosidase; experiment: Inhibition of rat alpha-glucosidase activity; assay type: biochemical; settings: for IC50 Rat α-glucosidase: 1 mM PNPG substrate, triplicate; for % inhibition of rat α-glucosidase: at 1.25 mg/ml
# [3] = molecular target: T1, porcine pancreatic α-amylase (Sus scrofa, UniProt P00690); experiment: Inhibition of pancreatic alpha-amylase activity; assay type: biochemical
# T1 sequence (P00690 16-511): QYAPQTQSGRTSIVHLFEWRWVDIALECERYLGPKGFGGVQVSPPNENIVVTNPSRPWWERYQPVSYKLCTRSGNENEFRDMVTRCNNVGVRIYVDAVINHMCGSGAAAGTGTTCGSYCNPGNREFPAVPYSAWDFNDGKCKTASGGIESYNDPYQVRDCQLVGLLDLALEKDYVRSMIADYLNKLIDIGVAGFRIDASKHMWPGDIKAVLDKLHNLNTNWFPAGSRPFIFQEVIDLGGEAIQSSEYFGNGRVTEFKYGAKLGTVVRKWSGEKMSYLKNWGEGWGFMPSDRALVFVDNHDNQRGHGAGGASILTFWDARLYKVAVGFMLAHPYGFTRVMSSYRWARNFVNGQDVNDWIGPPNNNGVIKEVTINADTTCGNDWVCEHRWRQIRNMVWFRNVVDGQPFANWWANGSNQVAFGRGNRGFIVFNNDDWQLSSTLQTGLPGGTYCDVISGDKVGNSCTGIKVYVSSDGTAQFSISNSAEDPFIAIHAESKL
# [4] = tested on: BT474 ductal carcinoma cells; experiment: MTT assay, BT474; assay type: cell-based; settings: Homo sapiens, BT-474, 48 h, read-out: IC50 BT474
# Procedure, shortened: (§1)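 Cells grown in RPMI 1640 with 5% fetal calf serum at 37°C, 5% CO2. Seeded 5,000 cells per well, 24 h, then test compound in DMSO added (vehicle DMSO, or water for the reference drug), 48 h at 37°C. MTT solution (5 mg/ml) added for 4 h, medium removed, formazan dissolved in DMSO plus 0.1 mol/l glycine, A540 read. Run in quadruplicate.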
# [5] = tested on: Chago K-1 bronchogenic carcinoma cells; experiment: MTT assay, Chago K-1; assay type: cell-based; settings: Homo sapiens, ChaGo-K-1, 48 h, read-out: IC50 Chago-K1
# Procedure, shortened: as §1
# [6] = tested on: Hep-G2 liver hepatoblastoma cells; experiment: MTT assay, Hep-G2; assay type: cell-based; settings: Homo sapiens, HepG2, 48 h, read-out: IC50 Hep-G2
# Procedure, shortened: as §1
# [7] = tested on: Kato-III gastric carcinoma cells; experiment: MTT assay, Kato-III; assay type: cell-based; settings: Homo sapiens, 48 h, read-out: IC50 Kato-III
# Procedure, shortened: as §1
# [8] = tested on: SW 620 colon adenocarcinoma cells; experiment: MTT assay, SW 620; assay type: cell-based; settings: Homo sapiens, SW-620, 48 h, read-out: IC50 SW620
# Procedure, shortened: as §1
# [9] = tested on: CCD-986SK skin fibroblast cells; experiment: MTT assay, normal skin fibroblast; assay type: cell-based, human
# Procedure, shortened: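 Culture medium was Dulbecco's modified Eagle's medium, 37°C, 5% CO2. Cells were seeded at 5,000 per well for 24 h and exposed to test compound in DMSO for 48 h at 37°C. MTT (5 mg/ml solution) was added for 4 h, medium was removed, formazan was dissolved in DMSO with 0.1 mol/l glycine, and A540 was read. Run in quadruplicate.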
# [10] = tested on: WI-38 VA-13 subline 2RA lung fibroblast cells; experiment: MTT assay, normal lung fibroblast; assay type: cell-based, human
# Procedure, shortened: as §1
# [11] = tested on: all tested cancer cell lines (BT474, Chago K-1, Hep-G2, Kato-III, SW 620); experiment: MTT assay, all tested cancer cell lines together; assay type: cell-based, human
# Procedure, shortened: as §1
# [12] = molecular target: α-glucosidase; settings: cited from earlier work
# [13] = molecular target: α-amylase; settings: cited from earlier work
# [14] = read-out: % inhibition of pancreatic α-amylase
# Chain of yeast α-glucosidase (P53341 whole entry): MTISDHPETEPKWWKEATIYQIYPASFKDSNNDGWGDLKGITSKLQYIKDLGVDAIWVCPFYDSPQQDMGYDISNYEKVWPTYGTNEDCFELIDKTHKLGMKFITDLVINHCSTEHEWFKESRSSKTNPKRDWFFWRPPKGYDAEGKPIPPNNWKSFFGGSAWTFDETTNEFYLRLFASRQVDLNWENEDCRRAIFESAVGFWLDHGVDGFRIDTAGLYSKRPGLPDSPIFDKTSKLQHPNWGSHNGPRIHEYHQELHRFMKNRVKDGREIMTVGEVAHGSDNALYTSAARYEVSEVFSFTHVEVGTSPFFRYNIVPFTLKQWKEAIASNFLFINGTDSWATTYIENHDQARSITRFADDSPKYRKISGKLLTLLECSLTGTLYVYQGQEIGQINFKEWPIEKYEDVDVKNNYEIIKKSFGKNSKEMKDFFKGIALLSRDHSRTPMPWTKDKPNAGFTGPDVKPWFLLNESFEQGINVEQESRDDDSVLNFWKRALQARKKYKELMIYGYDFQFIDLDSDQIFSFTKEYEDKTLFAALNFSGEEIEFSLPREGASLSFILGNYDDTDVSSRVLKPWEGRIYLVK
smiles,measurement,setting,value
C[C@H]1O[C@H](O[C@H]2[C@H](O)[C@@H](O)[C@@H](O[C@H]3[C@H](O)[C@@H](O)C(O)O[C@@H]3CO)O[C@@H]2CO)[C@H](O)[C@@H](O)[C@@H]1N[C@H]1C=C(CO)[C@@H](O)[C@H](O)[C@H]1O (some centres unmarked) [Acarbose],% inhibition of yeast α-glucosidase,[1]; at 40 mg/ml,73.9%
same,IC50 Rat α-glucosidase,[2],0.4493 mg/mL
same,% inhibition of rat α-glucosidase,[2],58.7%
same,inhibition at 156 µg/mL,[3]; [14],73.9%
"O=c1c2cc(O)c(O)cc2oc2cc(O)c([C@@H]3O[C@H](CO)[C@@H](O)[C@H](O)[C@H]3O)c(O)c12 [Mangiferin, 1,3,6,7-Tetrahydroxyxanthone C2-ß-D-glucoside]",inhibition at 2500 µg/mL,[1]; read-out: % inhibition of yeast α-glucosidase,93.3%
same,IC50 Rat α-glucosidase,[2],0.4333 mg/mL
same,IC50 Rat α-glucosidase,[2]; listed as mangiferin,0.43 mg/mL
same,% inhibition of rat α-glucosidase,[2],92.6%
same,IC50,[3],2.48 mM
same,inhibition at 5000 µg/mL,[3]; [14],95.6%
same,IC50,[4],> 200 µg/mL
same,IC50,[5],> 200 µg/mL
same,IC50,[6],> 200 µg/mL
same,IC50,[7],> 200 µg/mL
same,IC50,[8],> 200 µg/mL
same,IC50,"[9]; Homo sapiens, CCD-986Sk, 48 h, read-out: IC50 CCD",> 200 µg/mL
same,effect on % survival of skin fibroblast normal cell line,"[9]; MTT, listed as mangiferin",tended to increase the survival; also recorded: increased % survival of skin fibroblast
same,IC50,"[10]; Homo sapiens, WI-38 VA13, 48 h, read-out: IC50 Wi-38",> 200 µg/mL
same,effect on survival of lung fibroblast normal cell line,"[10]; at high dose, MTT",tended to increase the survival
same,effect on % survival of tested cancer cells,[11],did not significantly affect % survival
same,effect on % survival of tested cancer cells,[11]; listed as mangiferin,did not show significantly toxicity
same,IC50 α-glucosidase,[12],41.88 µg/mL
same,IC50 α-amylase,[13],74.35 µg/mL
